High-throughput results as filed in PubChem BioAssay.
OX1R antag-1: antagonists of human orexin 1 receptor (OX1R). actives 1.8% (n = 330,000). inhibition, % at 6.6 µM. OX1R-expressing cells, FRET antagonist read-out. Orexin/Hypocretin receptor type 1 (Homo sapiens), O43613; in the data active = inhibition mostly above about 38%, no sharp cut-off; inactive = mostly below about 40%;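 note: 0% = agonist challenge alone and 100% = reference antagonist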
CHO parental Ca: ATP-evoked calcium signal inhibitors, parental CHO, primary screen, counter-screen for OX1R antagonist project, cell-based, fluorescence, Fluo-8 calcium dye; actives 0.63% (n = 330,000); parental CHO-K1, ATP-induced calcium, Fluo-8 fluorescence; inhibition, % at 5.6 µM;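 active = inhibition above that plate's mean sample inhibition plus 3 SD, cut at about 26% in these data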;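 note: 0% = ATP-challenged DMSO wells and 100% = DMSO wells without ATP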
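Test system: untransfected parental CHO cell line. Compound: one dose, 5.6 µM nominal. Detection: intracellular calcium via Fluo-8 no-wash fluorescent dye. Measure: % inhibition. Benchmarks: ATP-challenged DMSO wells low, unchallenged DMSO wells high.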
TAAR1 ag: human TAAR1 agonists, primary screen, Fluo-8 calcium fluorescence, CHO RD-HGA16 cells; vehicle wells 0%, saturating PEA agonist 100%; AID 624467, 2012; Trace amine-associated receptor 1 (Homo sapiens), Q96RJ0; actives 0.99% (n = 360,000); activation, % at 3 µM;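 active = activation above the mean activation of all test compounds in the run plus 3 SD, cut at about 38% in these data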
Target sequence (Q96RJ0 whole entry, looked up): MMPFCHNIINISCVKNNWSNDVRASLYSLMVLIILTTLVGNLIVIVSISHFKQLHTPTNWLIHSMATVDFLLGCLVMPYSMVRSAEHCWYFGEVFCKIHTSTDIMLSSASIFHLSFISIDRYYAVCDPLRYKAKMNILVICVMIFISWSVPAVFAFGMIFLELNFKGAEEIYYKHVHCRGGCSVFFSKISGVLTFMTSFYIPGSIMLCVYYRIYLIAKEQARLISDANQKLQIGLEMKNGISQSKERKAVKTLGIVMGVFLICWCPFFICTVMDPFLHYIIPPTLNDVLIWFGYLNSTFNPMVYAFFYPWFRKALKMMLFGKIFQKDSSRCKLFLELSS
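System: CHO-derived RD-HGA16 cells with stable Gα16 and human TAAR1. Times: 17-24 h plating, Fluo-8 75 min 37 °C, 30 min RT. Measured by: calcium-sensitive Fluo-8 signal, excitation 470-495, emission 515-575 nm. Read-out basis: % activation relative to PEA EC100 response. Control set: DMSO and PEA EC100. Repeats: no replicates (n 1).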
TAAR1 antagonist: human TAAR1 antagonists, primary screen, Fluo-8 calcium fluorescence, CHO RD-HGA16 cells; Trace amine-associated receptor 1 (Homo sapiens), Q96RJ0; antagonist; actives 1.5% (n = 360,000); inhibition, % at 3 µM;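 active = inhibition above a per-plate cutoff, the mean inhibition of test compounds on that plate plus 3 SD, cut at about 49% in these data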;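 note: 0% = DMSO plus EC80 beta-PEA response and 100% = DMSO alone without agonist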
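Test system: CHO RD-HGA16 cells bearing hTAAR1 | Reagent: β-PEA, EC80 | Compound dosing: 3 µM, single point | Schedule: Dye loading 75 min at 37 °C, then 30 min room temperature | Signal: Calcium fluorescence with Fluo-8 | Evaluation: Percent inhibition of PEA-evoked calcium signal, max/basal emission ratio | Control set: DMSO-only wells and EC80 β-PEA-stimulated wells | Repeats: Singlicate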
OX1R antag-2: OX1R (HCRTR1) antagonists, primary screen, fluorescence, CHO/OX1R cells, Fluo-8 calcium, orexin A; Fluo-8 calcium fluorescence; inhibition, % at 5 µM; Orexin/Hypocretin receptor type 1 (Homo sapiens), O43613; actives 0.43% (n = 330,000);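 active = inhibition above its plate's threshold, mean inhibition of all tested compounds on the plate plus 3 SD, cut at about 37% in these data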;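 note: 0% = orexin A challenge wells and 100% = SB-334867-A antagonist wells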
* hit, by the source's call; . = no result shown. An excerpt weighted towards active compounds, which were near 4% of everything screened.

SMILES | OX1R antag-1 | CHO parental Ca | TAAR1 ag | TAAR1 antagonist | OX1R antag-2
CCc1ccc(OCC(=O)Nc2nnc(-c3ccco3)s2)cc1 | 4 | -4 | 39* | -27 | -23
C=C1C(=O)C=C2CN(C(=O)c3ccccc3)[C@@](Cc3ccc(F)cc3)(C(=O)OC)[C@@H]12 | 14 | 32 | . | . | 75*
CN(C)c1ccc(C2CNC(c3ccc(Cl)c([N+](=O)[O-])c3)c3[nH]c4ccccc4c32)cc1 (stereo not drawn) | 31 | -13 | -2 | -16 | -16
CCn1c(=O)c(C(=O)Nc2nc3ccccc3[nH]2)c(O)c2ccccc21 | 34 | 98* | 15 | 93* | 106*
CC(Nc1nc(N2CCNCC2)nc2ccccc12)c1ccccc1 (stereo not drawn) | 12 | -18 | 39* | 39 | -30
c1cc2[nH]snc2c2nc(C3CC3)nc12 | 46* | -10 | 9 | 1 | -10
C/C(=N\N=C(N)N)c1ccc(Cl)c(Cl)c1 | 14 | -11 | 22 | -1 | -17
O=C(Nc1nc(OCC(F)(F)F)cnc1/C=C\c1ccccc1)c1ccsc1 | . | . | 1 | 57* | .
CCCCn1c(SCC(=O)NC2CCCC2)nnc1-c1ccco1 | 17 | -4 | -1 | 7 | -12
Cc1ccccc1C(=O)c1cccn1CC(=O)NC1CCCC(C)C1C (stereo not drawn) | 40* | 4 | 1 | 0 | 28
CCN(CC)c1ccc(/C=C/c2cc(-c3ccccc3)c3ccccc3n2)cc1 | 6 | 38* | 8 | 26 | 5
CCCCNC(=O)c1cc2c(=O)n3cccc(C)c3nc2n(Cc2ccncc2)c1=N | 41* | -16 | -2 | 0 | -22
Cc1ccccc1-c1ccc2c(c1)[C@@H]1C[C@H]3[C@@H](CN1CC2)[C@H](C)ON3C | . | . | 2 | -35 | .
Cc1ccc2nc(-c3cccc(Br)c3)c(Cc3cccc(Cl)c3)n2c1 | . | . | -2 | -4 | .
O=C(Nc1ccc(F)cc1)Nc1cc(OCC(F)(F)F)cc(OCC(F)(F)F)c1 | 31 | 40* | 6 | 34 | 13
CC(C)C[C@H]1CNC(=O)C(=O)N1CC1CCN(CCc2ccc(-c3ccccc3)cc2)CC1 | . | . | 3 | -18 | .
O=C(Nc1ccc(Cl)cc1)c1ccc2snnc2c1 | 16 | 10 | 6 | 4 | 1
O=C(CN1CCN(Cc2ccc3c(c2)OCO3)CC1)c1c[nH]c2ccccc12 | 21 | -1 | 38* | 2 | -12
COCCNC(=O)C(c1ccc(C)cc1)N(Cc1ccco1)C(=O)CCC(=O)Nc1ccccn1 (stereo not drawn) | 56* | -3 | 0 | -23 | 3
O=C(CN1C(=O)S/C(=C/c2ccccn2)C1=O)N1CCOCC1 | 55* | -1 | 3 | -12 | -5
O=[N+]([O-])c1cc(Br)c(O)c(/C=N/Nc2nnnn2-c2cccc3ccccc23)c1 | 45* | -18 | 6 | 17 | -10
Cc1noc(NS(=O)(=O)c2ccc(NC(=O)c3ccc(Cl)c(S(=O)(=O)N(C)c4ccccc4)c3)cc2)c1C | . | . | 1 | -30 | .
Cn1c(=O)c2[nH]c(CCCCCc3nc4ccccc4[nH]3)nc2n(C)c1=O | . | . | 0 | 12 | .
O=P(OC1CCCCC1)(OC1CCCCC1)C(O)c1c(Cl)cccc1Cl (stereo not drawn) | 45* | -9 | 17 | -3 | -10
Cc1csc(NC(=O)Nc2ccc(Cl)cc2)n1 | 35 | -2 | 22 | 26 | 14
SMILES | OX1R antag-1 | CHO parental Ca | TAAR1 ag | TAAR1 antagonist | OX1R antag-2
Fc1ccccc1/C=C/c1ccc2ccccc2n1 | 72* | -26 | -2 | -27 | -21
CCN=C1NC(c2ccccc2C(F)(F)F)C(C(=O)OC)=C(C)N1Cc1ccc(C(F)(F)F)cc1 (stereo not drawn) | . | . | 12 | 10 | .
CC1CCCN(C(=O)NC2CC(=O)N(c3ccc4c(c3)OCCO4)C2)C1 (stereo not drawn) | 2 | 6 | 3 | 6 | -10
CCc1nc2ccc(C(=O)Nc3ccc4c(c3)OCO4)cc2nc1CC | 35* | -9 | -1 | 0 | -23
O=C(NCCc1ccccc1)/C(=C\c1cccc([N+](=O)[O-])c1)NC(=O)c1ccco1 | 53* | -13 | 37 | -16 | -23
COc1cc(/C=N/N=C2/NC(=O)C(c3ccccc3)S2)ccc1O (stereo not drawn) | 13 | -8 | 1 | -4 | -5
COC(=O)[C@]12C[C@H](CC(=O)N3CCSCC3)C(=O)N(Cc3ccccc3)C1=C[C@H](C(C)(C)C)O[C@@H]2C | . | . | -2 | -30 | .
COc1ccc2sc(N(CCCN(C)C)C(=O)c3ccc(S(=O)(=O)N(C)Cc4ccccc4)cc3)nc2c1 | 19 | -16 | 43* | 35 | -19
Cc1ccc2nc3ccc(N4CCCCCCC4)nn3c(=O)c2c1 | 56 | -10 | 2 | 15 | -26
COc1cc(OC)c(N(C)S(=O)(=O)c2cccc(C(=O)OCC(=O)NCc3ccco3)c2)cc1Cl | 35 | 21 | 20 | 51* | -6
COC(=O)CCN(Cc1cccc(OC)c1OC)S(=O)(=O)c1ccccc1Br | . | . | 0 | -17 | .
Cn1ncc2c(NCCO)nc(Cl)nc21 | . | . | 2 | 2 | .
Cc1cc(NCCc2ccccc2F)n2ncnc2n1 | 11 | 9 | 38* | 8 | 2
Cc1ccc(NC(=O)c2c(C(F)(F)F)nn(C)c2SCc2ccc(Cl)cc2)cc1C | 16 | 27 | 5 | 5 | 15
CCCCOCCCNC(=O)C[C@H]1C[C@@]2(C(=O)OC)C(=C[C@H](C(C)(C)C)O[C@@H]2C)N(Cc2ccc3c(c2)OCO3)C1=O | . | . | -2 | -50 | .
COc1ccc(-c2noc(C3CCCN(S(=O)(=O)c4ccc(C)c(Cl)c4)C3)n2)cc1OC (stereo not drawn) | 3 | -17 | 8 | -5 | -5
COc1cccc(CNC(=O)[C@H](C)NC(=O)N2CC(=O)Nc3ccccc32)c1 | . | . | 4 | -10 | .
C#CCn1c(S(=O)(=O)Cc2ccc(OC)cc2)nc(-c2ccccc2)c1-c1ccccc1 | 58* | -23 | 8 | 5 | -8
COc1ccc(NC(=O)COC(=O)CN2C(=O)C3CCCCC3C2=O)cc1OC (stereo not drawn) | 5 | -4 | 5 | 5 | -6
CCN=C1NC(c2cccc(F)c2)C(C(=O)OC)=C(C)N1Cc1ccccc1C(F)(F)F (stereo not drawn) | . | . | 8 | -2 | .
CCCC(C)NC(=S)NC(=O)c1cc(S(=O)(=O)N2CCOCC2)ccc1C (stereo not drawn) | 10 | -25 | 6 | -2 | -25
CCOC(=O)c1c(Cc2cccc(Cl)c2)c[nH]c1C | 15 | -5 | 0 | -4 | -20
